Like-named read-outs stand apart in the source and are kept apart here. Some results are limits rather than exact numbers.

Assay [1] deals with human melanocortin-4 receptor (hMC4R-Flag) (human) (UniProt P32245).
In assay [2] the target is T1, hMC4R (Homo sapiens, UniProt P32245). Format: cell-based.
The target of assay [3] is T1, hMC4R. The experiment in a line: AlphaScreen cAMP Schild analysis, inhibition of NDP-MSH agonist stimulation. It counts as cell-based. Particulars: antagonism of NDP-MSH, pA2 = −log(Ki). The gist of the method:
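HEK293 cells stably expressing Flag-tagged hMC4R (calcium phosphate transfection, G418 selection), lifted with Versene, 10,000 cells/well in HBSS stimulation buffer (0.5 mM IBMX, 5 mM HEPES, 0.1% BSA, pH 7.4).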

Assay [4] addresses mMC4R-NanoLuc and mMC4R-HaloTag homodimer (Mus musculus, UniProt P56450). Kind of assay: NanoBRET ligand-induced response of the mMC4R homodimer. Format: cell-based. On the technique in general: In BRET a luciferase serves as donor, and the signal depends on an acceptor being close.
The target of assay [5] is T1, hMC4R. The experiment in a line: PRESTO-Tango β-arrestin2 recruitment assay, HTLA cells transfected with hMC4R. It counts as cell-based. A general note: Recruitment of arrestin is a read-out of receptor activation apart from second messengers.
Assay [6] relates to hMC4R. Conditions: 1 µM, not significant; cited from earlier work.

T1 sequence (P32245 whole entry): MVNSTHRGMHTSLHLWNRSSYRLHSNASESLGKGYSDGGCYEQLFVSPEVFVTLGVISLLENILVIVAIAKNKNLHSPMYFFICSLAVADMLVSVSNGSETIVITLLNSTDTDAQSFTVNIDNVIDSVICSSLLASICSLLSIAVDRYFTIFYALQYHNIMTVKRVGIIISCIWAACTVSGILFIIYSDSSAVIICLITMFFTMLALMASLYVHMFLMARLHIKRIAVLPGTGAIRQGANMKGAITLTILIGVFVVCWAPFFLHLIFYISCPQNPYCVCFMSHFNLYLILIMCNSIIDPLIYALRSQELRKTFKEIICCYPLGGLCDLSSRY
Chain of human melanocortin-4 receptor (hMC4R-Flag) (human) (P32245 whole entry): as above
Chain of mMC4R-NanoLuc and mMC4R-HaloTag homodimer (P56450 whole entry): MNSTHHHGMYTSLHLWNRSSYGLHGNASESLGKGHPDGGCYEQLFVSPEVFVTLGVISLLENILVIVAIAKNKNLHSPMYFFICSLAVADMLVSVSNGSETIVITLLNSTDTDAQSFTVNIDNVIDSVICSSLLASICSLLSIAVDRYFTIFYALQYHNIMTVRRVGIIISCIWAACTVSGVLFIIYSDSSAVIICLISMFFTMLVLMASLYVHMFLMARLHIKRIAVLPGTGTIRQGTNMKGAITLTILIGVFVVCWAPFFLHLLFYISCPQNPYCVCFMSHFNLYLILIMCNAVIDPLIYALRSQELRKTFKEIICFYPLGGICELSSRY
Chain of mMC4R-NanoLuc and mMC4R-HaloTag homodimer (P56450 whole entry): as above

In turn, NDP-MSH (peptide) had a cAMP signaling EC50 (AlphaScreen, HEK293 cells stably expressing hMC4R) in assay [1] of 0.06 nM.
Regarding Ac-His-DNal(2ʹ)-Arg-Trp-NH2 [CJL-1–80], the “cAMP signaling, % of maximal signal at 10 µM compared to control NDP-MSH maximal signal” value on hMC4R [2] (hMC4R, at 10 µM) is on record as 50%. Moreover, on hMC4R [3], the “pA2 (Schild analysis)” value is 7.82±0.03. Moreover, the “change in BRET signal from basal levels” value in assay [4] (10^−5, 10^−7 and 10^−9 M) is reported as “no significant changes”. The “β-Arrestin recruitment, % of maximal signal at 10 µM compared to control NDP-MSH maximal signal” value on hMC4R [5] (hMC4R) turned out to be 30% at 10 µM; at hMC4R [5] (hMC4R, listed as Ac-His-DNal(2ʹ)-Arg-Trp-NH2), 30%.
For `CC(=O)NCCCOCCOCCOCCCNC(=O)COCC(=O)N[C@@H](Cc1c[nH]cn1)C(=O)N[C@H](Cc1ccccc1)C(=O)N[C@@H](CCCNC(=N)N)C(=O)N[C@@H](Cc1c[nH]c2ccccc12)C(N)=O` [CJL-1–116], the EC50 came out at 2 ± 0.3 nM on hMC4R [2] and 140 ± 70 nM on hMC4R [5]. Besides, on hMC4R [5] (hMC4R), the “fold increase in β-arrestin recruitment potency compared to CJL-1–14” value is listed as under 3 fold.
Consider α-MSH [reference compound], for which, in the assay with hMC4R [6], the “decrease of mean BRET signal compared to basal BRET signal” value is on record as “approximately 20%”. Besides, the “reduction in BRET signal compared to basal signal” value in assay [4] (ligand at 10 µM) came to 15%.
Consider `CC(=O)N[C@@H](Cc1c[nH]cn1)C(=O)N[C@H](Cc1ccc2ccccc2c1)C(=O)N[C@@H](CCCNC(=N)N)C(=O)N[C@@H](Cc1c[nH]c2ccccc12)C(=O)N1CCC[C@H]1C(=O)NCC(=O)N1CCC[C@H]1C(=O)NCC(=O)N1CCC[C@H]1C(=O)NCC(=O)N1CCC[C@H]1C(=O)NCC(=O)N1CCC[C@H]1C(=O)NCC(=O)N1CCC[C@H]1C(=O)NCC(=O)N[C@@H](Cc1c[nH]cn1)C(=O)N[C@H](Cc1ccccc1)C(=O)N[C@@H](CCCNC(=N)N)C(=O)N[C@@H](Cc1c[nH]c2ccccc12)C(N)=O` [CJL-1–63], for which, at hMC4R [2] (hMC4R), the “cAMP pharmacology” value was “single digit nanomolar potent agonists”.
On to `CC(=O)N[C@@H](Cc1c[nH]cn1)C(=O)N[C@H](Cc1ccc2ccccc2c1)C(=O)N[C@@H](CCCNC(=N)N)C(=O)N[C@@H](Cc1c[nH]c2ccccc12)C(=O)NCCCOCCOCCOCCCNC(=O)COCC(=O)NCCCOCCOCCOCCCNC(=O)COCC(=O)N[C@@H](Cc1c[nH]cn1)C(=O)N[C@H](Cc1ccccc1)C(=O)N[C@@H](CCCNC(=N)N)C(=O)N[C@@H](Cc1c[nH]c2ccccc12)C(N)=O` [CJL-5–74], for which the “cAMP pharmacology” value on hMC4R [2] (hMC4R) is recorded as “single digit nanomolar potent agonists”.
Compound MTII (peptide) showed a cAMP signaling EC50 (AlphaScreen, HEK293 cells stably expressing hMC4R) in assay [1] of 0.03 nM.

Broadly, the EC50 is the concentration giving half of the maximal effect. The low end stands for a more potent agent, the high end for a less potent agent.

These data come from paper PMC6226371 (Journal of medicinal chemistry, 2018).
